Measured values from different studies.
Lines come from different studies, so protocols differ.
Target: Histone deacetylase 8 (HDAC8, Homo sapiens, UniProt Q9BY41)
Observed: enzyme activity
Action: inhibitor
Sequence (Q9BY41 1-377, as in one of the studies): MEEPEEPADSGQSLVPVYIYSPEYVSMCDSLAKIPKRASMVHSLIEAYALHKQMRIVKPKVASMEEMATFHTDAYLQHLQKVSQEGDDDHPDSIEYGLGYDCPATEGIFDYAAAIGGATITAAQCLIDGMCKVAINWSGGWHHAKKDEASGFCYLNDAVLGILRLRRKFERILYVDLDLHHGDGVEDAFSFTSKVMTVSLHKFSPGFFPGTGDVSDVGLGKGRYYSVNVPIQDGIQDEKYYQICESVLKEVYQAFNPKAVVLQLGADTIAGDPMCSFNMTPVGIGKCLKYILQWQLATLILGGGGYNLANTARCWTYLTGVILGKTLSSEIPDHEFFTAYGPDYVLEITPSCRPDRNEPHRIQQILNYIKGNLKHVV

SMILES | method | IC50
O=C(/C=C/c1ccc(O)c(O)c1)O[C@@H]1C[C@](O)(C(=O)O)C[C@@H](O)[C@H]1O |  | 8.62 µM
CC(C)C[C@H]1CC(=O)N2CCC[C@H]2C(=O)N[C@@H](CCCCCC(=O)NO)C(=O)N[C@@H](Cc2c[nH]c3ccccc23)C(=O)N1 |  | 0.18 µM
CCCON(Cc1ccc(C(=O)NO)cc1)C(=O)Nc1ccccc1 | fluorescence | 4.64 µM
Nc1ccc(-c2ccncc2)cc1NC(=O)N1CCCC1 |  | > 33.3 µM
CCCON(Cc1ccc(C(=O)NO)cc1)C(=O)Nc1ccc(N(C)C)cc1 | fluorescence | 4.46 µM
CCCC[C@H](NC(=O)[C@H](C)c1c(C)[nH]c2ccc(O)cc12)c1ncc(-c2cc3ccccc3nc2OC)[nH]1 |  | > 45 µM
O=c1c(O)c(-c2ccc(O)c(O)c2)oc2cc(O)cc(O)c12 |  | 7.72 µM
O=C(CCCCCCC(=O)N[c-]1cccc1)NO.[Fe+2].c1cc[cH-]c1 | fluorescence | 1.36 µM
